Experimental data as given in ChEMBL document CHEMBL1124366, “Synthesis and biological properties of N63-carboxamides of teicoplanin antibiotics. Structure-activity relationships” (J Med Chem, 1989).
Values after ≈ are worked out from the molar mass of the structure shown.

Key:
Type in all cases: functional
Escherichia coli = experiment: In vitro minimum inhibitory concentration against Escherichia coli SKF 12140
Streptococcus pyogenes [1] = experiment: Subcutaneously administration into mice infected with Streptococcus pyogenes C 203; settings: sc
Outline: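 Mice (five per treatment group, five groups) infected intraperitoneally with about 10⁵ cells of Strep. pyogenes C 203, about 100× the LD50. ED50 (mg/kg) was calculated from the percentage of mice surviving at each dose on day 7.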

Pseudomonas aeruginosa = experiment: In vitro minimum inhibitory concentration against Pseudomonas aeruginosa ATCC 10145
[2] = tested on: Staphylococcus epidermidis; experiment: In vitro minimum inhibitory concentration against Staphylococcus epidermis ATCC 12228
[3] = tested on: Staphylococcus haemolyticus; experiment: In vitro minimum inhibitory concentration against Staphylococcus hemolyticus 602 cell line; settings: strain 602
Staphylococcus aureus = experiment: In vitro minimum inhibitory concentration against Staphylococcus aureus Tour
Streptococcus pneumoniae = experiment: In vitro minimum inhibitory concentration against Streptococcus pneumoniae UC41
Streptococcus pyogenes [4] = experiment: In vitro minimum inhibitory concentration against Streptococcus pyogenes C 203
Enterococcus faecalis = experiment: In vitro minimum inhibitory concentration against Streptococcus faecalis ATCC 7080
Proteus vulgaris = experiment: In vitro minimum inhibitory concentration against Proteus vulgaris X 19 ATCC 881

| SMILES | MIC (Escherichia coli) | ED50 (Streptococcus pyogenes [1]) | MIC (Pseudomonas aeruginosa) | MIC [2] | MIC [3] | MIC (Staphylococcus aureus) | MIC (Streptococcus pneumoniae) | MIC (Streptococcus pyogenes [4]) | MIC (Enterococcus faecalis) | MIC (Proteus vulgaris) |
| --- | --- | --- | --- | --- | --- | --- | --- | --- | --- | --- |
| CNCCN(C)C(=O)[C@H]1NC(=O)[C@H]2NC(=O)[C@H](NC(=O)[C@@H]3NC(=O)[C@H]4NC(=O)[C@@H](Cc5ccc(c(Cl)c5)Oc5cc3cc(c5O)Oc3ccc(cc3Cl)[C@H]2O)NC(=O)[C@H](N)c2ccc(O)c(c2)Oc2cc(O)cc4c2)c2ccc(O)c(c2)-c2c(O)cc(O)cc21 | 16 µg/mL (≈ 12.6 µM) | 1.25 mg/kg | 64 µg/mL (≈ 50.4 µM) | 0.06 µg/mL (≈ 0.0473 µM) | 0.12 µg/mL (≈ 0.0946 µM) | 0.12 µg/mL (≈ 0.0946 µM) | 0.12 µg/mL (≈ 0.0946 µM) | 0.12 µg/mL (≈ 0.0946 µM) | 0.12 µg/mL (≈ 0.0946 µM) | > 128 µg/mL |
| CCNCCNC(=O)[C@H]1NC(=O)[C@H]2NC(=O)[C@H](NC(=O)[C@@H]3NC(=O)[C@H]4NC(=O)[C@@H](Cc5ccc(c(Cl)c5)Oc5cc3cc(c5O)Oc3ccc(cc3Cl)[C@H]2O)NC(=O)[C@H](N)c2ccc(O)c(c2)Oc2cc(O)cc4c2)c2ccc(O)c(c2)-c2c(O)cc(O)cc21 | 8 µg/mL (≈ 6.3 µM) | 1.25 mg/kg | 32 µg/mL (≈ 25.2 µM) | 0.06 µg/mL (≈ 0.0473 µM) | 0.12 µg/mL (≈ 0.0946 µM) | 0.06 µg/mL (≈ 0.0473 µM) | 0.12 µg/mL (≈ 0.0946 µM) | 0.06 µg/mL (≈ 0.0473 µM) | 0.12 µg/mL (≈ 0.0946 µM) | 64 µg/mL (≈ 50.4 µM) |
| N[C@H]1C(=O)N[C@@H]2Cc3ccc(c(Cl)c3)Oc3cc4cc(c3O)Oc3ccc(cc3Cl)[C@@H](O)[C@@H]3NC(=O)[C@H](NC(=O)[C@@H]4NC(=O)[C@@H](NC2=O)c2cc(O)cc(c2)Oc2cc1ccc2O)c1ccc(O)c(c1)-c1c(O)cc(O)cc1[C@@H](C(=O)NCCCN1CCOCC1)NC3=O | 8 µg/mL (≈ 6.04 µM) | 1.4 mg/kg | 32 µg/mL (≈ 24.1 µM) | 0.06 µg/mL (≈ 0.0453 µM) | 0.12 µg/mL (≈ 0.0906 µM) | 0.06 µg/mL (≈ 0.0453 µM) | 0.12 µg/mL (≈ 0.0906 µM) | 0.06 µg/mL (≈ 0.0453 µM) | 0.12 µg/mL (≈ 0.0906 µM) | 64 µg/mL (≈ 48.3 µM) |
| NCCCCCCNC(=O)[C@H]1NC(=O)[C@H]2NC(=O)[C@H](NC(=O)[C@@H]3NC(=O)[C@H]4NC(=O)[C@@H](Cc5ccc(c(Cl)c5)Oc5cc3cc(c5O)Oc3ccc(cc3Cl)[C@H]2O)NC(=O)[C@H](N)c2ccc(O)c(c2)Oc2cc(O)cc4c2)c2ccc(O)c(c2)-c2c(O)cc(O)cc21 | 4 µg/mL (≈ 3.08 µM) | 0.54 mg/kg | 64 µg/mL (≈ 49.3 µM) | 0.06 µg/mL (≈ 0.0463 µM) | 0.12 µg/mL (≈ 0.0925 µM) | 0.06 µg/mL (≈ 0.0463 µM) | 0.06 µg/mL (≈ 0.0463 µM) | 0.06 µg/mL (≈ 0.0463 µM) | 0.12 µg/mL (≈ 0.0925 µM) | 64 µg/mL (≈ 49.3 µM) |
| CNCCCNC(=O)[C@H]1NC(=O)[C@H]2NC(=O)[C@H](NC(=O)[C@@H]3NC(=O)[C@H]4NC(=O)[C@@H](Cc5ccc(c(Cl)c5)Oc5cc3cc(c5O)Oc3ccc(cc3Cl)[C@H]2O)NC(=O)[C@H](N)c2ccc(O)c(c2)Oc2cc(O)cc4c2)c2ccc(O)c(c2)-c2c(O)cc(O)cc21 | 4 µg/mL (≈ 3.15 µM) | 0.95 mg/kg | 16 µg/mL (≈ 12.6 µM) | 0.06 µg/mL (≈ 0.0473 µM) | 0.25 µg/mL (≈ 0.197 µM) | 0.06 µg/mL (≈ 0.0473 µM) | 0.12 µg/mL (≈ 0.0946 µM) | 0.06 µg/mL (≈ 0.0473 µM) | 0.12 µg/mL (≈ 0.0946 µM) | 16 µg/mL (≈ 12.6 µM) |
| CN(C)CCCCCNC(=O)[C@H]1NC(=O)[C@H]2NC(=O)[C@H](NC(=O)[C@@H]3NC(=O)[C@H]4NC(=O)[C@@H](Cc5ccc(c(Cl)c5)Oc5cc3cc(c5O)Oc3ccc(cc3Cl)[C@H]2O)NC(=O)[C@H](N)c2ccc(O)c(c2)Oc2cc(O)cc4c2)c2ccc(O)c(c2)-c2c(O)cc(O)cc21 | 8 µg/mL (≈ 6.1 µM) | 0.72 mg/kg | 64 µg/mL (≈ 48.8 µM) | 0.06 µg/mL (≈ 0.0458 µM) | 0.12 µg/mL (≈ 0.0915 µM) | 0.06 µg/mL (≈ 0.0458 µM) | 0.12 µg/mL (≈ 0.0915 µM) | 0.06 µg/mL (≈ 0.0458 µM) | 0.12 µg/mL (≈ 0.0915 µM) | 128 µg/mL (≈ 97.6 µM) |
| NCCNC(=O)[C@H]1NC(=O)[C@H]2NC(=O)[C@H](NC(=O)[C@@H]3NC(=O)[C@H]4NC(=O)[C@@H](Cc5ccc(c(Cl)c5)Oc5cc3cc(c5O)Oc3ccc(cc3Cl)[C@H]2O)NC(=O)[C@H](N)c2ccc(O)c(c2)Oc2cc(O)cc4c2)c2ccc(O)c(c2)-c2c(O)cc(O)cc21 | 4 µg/mL (≈ 3.22 µM) | 1.25 mg/kg | 16 µg/mL (≈ 12.9 µM) | 0.03 µg/mL (≈ 0.0242 µM) | 0.12 µg/mL (≈ 0.0967 µM) | 0.06 µg/mL (≈ 0.0483 µM) | 0.12 µg/mL (≈ 0.0967 µM) | 0.06 µg/mL (≈ 0.0483 µM) | 0.12 µg/mL (≈ 0.0967 µM) | 16 µg/mL (≈ 12.9 µM) |
| CNCCNC(=O)[C@H]1NC(=O)[C@H]2NC(=O)[C@H](NC(=O)[C@@H]3NC(=O)[C@H]4NC(=O)[C@@H](Cc5ccc(c(Cl)c5)Oc5cc3cc(c5O)Oc3ccc(cc3Cl)[C@H]2O)NC(=O)[C@H](N)c2ccc(O)c(c2)Oc2cc(O)cc4c2)c2ccc(O)c(c2)-c2c(O)cc(O)cc21 | 4 µg/mL (≈ 3.19 µM) | 2.2 mg/kg | 32 µg/mL (≈ 25.5 µM) | 0.03 µg/mL (≈ 0.0239 µM) | 0.06 µg/mL (≈ 0.0478 µM) | 0.06 µg/mL (≈ 0.0478 µM) | 0.12 µg/mL (≈ 0.0956 µM) | 0.06 µg/mL (≈ 0.0478 µM) | 0.12 µg/mL (≈ 0.0956 µM) | 32 µg/mL (≈ 25.5 µM) |
| N[C@H]1C(=O)N[C@@H]2Cc3ccc(c(Cl)c3)Oc3cc4cc(c3O)Oc3ccc(cc3Cl)[C@@H](O)[C@@H]3NC(=O)[C@H](NC(=O)[C@@H]4NC(=O)[C@@H](NC2=O)c2cc(O)cc(c2)Oc2cc1ccc2O)c1ccc(O)c(c1)-c1c(O)cc(O)cc1[C@@H](C(=O)NC1CN2CCC1CC2)NC3=O (stereo not given in full) | 8 µg/mL (≈ 6.12 µM) | 0.46 mg/kg | 32 µg/mL (≈ 24.5 µM) | 0.06 µg/mL (≈ 0.0459 µM) |  | 0.12 µg/mL (≈ 0.0918 µM) | 0.06 µg/mL (≈ 0.0459 µM) | 0.06 µg/mL (≈ 0.0459 µM) | 0.12 µg/mL (≈ 0.0918 µM) | 64 µg/mL (≈ 49 µM) |
| CN1CCN(C(=O)[C@H]2NC(=O)[C@H]3NC(=O)[C@H](NC(=O)[C@@H]4NC(=O)[C@H]5NC(=O)[C@@H](Cc6ccc(c(Cl)c6)Oc6cc4cc(c6O)Oc4ccc(cc4Cl)[C@H]3O)NC(=O)[C@H](N)c3ccc(O)c(c3)Oc3cc(O)cc5c3)c3ccc(O)c(c3)-c3c(O)cc(O)cc32)CC1 | 16 µg/mL (≈ 12.5 µM) | 0.95 mg/kg | 32 µg/mL (≈ 25 µM) | 0.03 µg/mL (≈ 0.0234 µM) |  | 0.06 µg/mL (≈ 0.0468 µM) | 0.12 µg/mL (≈ 0.0937 µM) | 0.12 µg/mL (≈ 0.0937 µM) | 0.12 µg/mL (≈ 0.0937 µM) | 64 µg/mL (≈ 50 µM) |
| CCN(CC)CCCNC(=O)[C@H]1NC(=O)[C@H]2NC(=O)[C@H](NC(=O)[C@@H]3NC(=O)[C@H]4NC(=O)[C@@H](Cc5ccc(c(Cl)c5)Oc5cc3cc(c5O)Oc3ccc(cc3Cl)[C@H]2O)NC(=O)[C@H](N)c2ccc(O)c(c2)Oc2cc(O)cc4c2)c2ccc(O)c(c2)-c2c(O)cc(O)cc21 | 8 µg/mL (≈ 6.1 µM) | 0.18 mg/kg | 32 µg/mL (≈ 24.4 µM) | 0.03 µg/mL (≈ 0.0229 µM) |  | 0.12 µg/mL (≈ 0.0915 µM) | 0.12 µg/mL (≈ 0.0915 µM) | 0.06 µg/mL (≈ 0.0458 µM) | 0.12 µg/mL (≈ 0.0915 µM) | 32 µg/mL (≈ 24.4 µM) |
| CCCCN(CCCC)CCCNC(=O)[C@H]1NC(=O)[C@H]2NC(=O)[C@H](NC(=O)[C@@H]3NC(=O)[C@H]4NC(=O)[C@@H](Cc5ccc(c(Cl)c5)Oc5cc3cc(c5O)Oc3ccc(cc3Cl)[C@H]2O)NC(=O)[C@H](N)c2ccc(O)c(c2)Oc2cc(O)cc4c2)c2ccc(O)c(c2)-c2c(O)cc(O)cc21 | 8 µg/mL (≈ 5.85 µM) | 0.72 mg/kg | 64 µg/mL (≈ 46.8 µM) | 0.06 µg/mL (≈ 0.0439 µM) |  | 0.12 µg/mL (≈ 0.0878 µM) | 0.12 µg/mL (≈ 0.0878 µM) | 0.06 µg/mL (≈ 0.0439 µM) | 0.12 µg/mL (≈ 0.0878 µM) | 32 µg/mL (≈ 23.4 µM) |
| N[C@H]1C(=O)N[C@@H]2Cc3ccc(c(Cl)c3)Oc3cc4cc(c3O)Oc3ccc(cc3Cl)[C@@H](O)[C@@H]3NC(=O)[C@H](NC(=O)[C@@H]4NC(=O)[C@@H](NC2=O)c2cc(O)cc(c2)Oc2cc1ccc2O)c1ccc(O)c(c1)-c1c(O)cc(O)cc1[C@@H](C(=O)NCCCCCC(=O)N[C@@H]1[C@@H](O)[C@@H](O)[C@@H](CO)O[C@H]1O)NC3=O | 64 µg/mL (≈ 43.4 µM) | 2.9 mg/kg | > 128 µg/mL | 0.06 µg/mL (≈ 0.0407 µM) |  | 0.12 µg/mL (≈ 0.0815 µM) | 0.25 µg/mL (≈ 0.17 µM) | 0.12 µg/mL (≈ 0.0815 µM) | 0.25 µg/mL (≈ 0.17 µM) | > 128 µg/mL |
